Source: ChEMBL document CHEMBL1275368, “Synthesis and evaluation of pyrazolone compounds as SARS-coronavirus 3C-like protease inhibitors” (Bioorg Med Chem, 2010)
Activity calls are given as the source filed them. No cut-off for these calls is given here.

target: Replicase polyprotein 1ab (Severe acute respiratory syndrome-related coronavirus, UniProt P0C6X7); assay: Inhibition of SARS coronavirus 3C-like protease by fluorescence plate reader analysis; conditions: not given

Row | SMILES | IC50
1 | O=C(O)c1ccc(/C=C2\C(=O)N(c3ccc(Cl)c(Cl)c3)N=C2c2ccccc2)cc1 | 24.3 µM
2 | O=C(O)c1ccc(/C=C2\C(=O)N(c3ccc(Cl)cc3)N=C2c2ccccc2)cc1 | 13.9 µM
3 | O=C(O)c1ccc(/C=C2\C(=O)N(c3ccccc3)N=C2c2ccccc2)cc1 | 18 µM
4 | COc1ccc(N2N=C(c3ccccc3)/C(=C/c3ccc(C(=O)O)cc3)C2=O)cc1 | 12 µM
5 | O=C(O)c1ccc(/C=C2\C(=O)N(c3ccc(OC(F)(F)F)cc3)N=C2c2ccccc2)cc1 | 42 µM
6 | N#Cc1ccc(N2N=C(c3ccccc3)/C(=C/c3ccc(C(=O)O)cc3)C2=O)cc1 | 5.5 µM
7 | O=C(O)c1ccc(/C=C2\C(=O)N(c3cccc([N+](=O)[O-])c3)N=C2c2ccccc2)cc1 | 8.4 µM
8 | O=C(O)c1ccc(/C=C2\C(=O)N(c3cccc(Cl)c3)N=C2c2ccccc2)cc1 | 10.8 µM
9 | O=C(O)c1ccc(/C=C2\C(=O)N(c3ccc(F)cc3)N=C2c2ccccc2)cc1 | 6.8 µM

target: Replicase polyprotein 1ab (Severe acute respiratory syndrome-related coronavirus) (UniProt P0C6X7); assay: Inhibition of SARS coronavirus 3C-like protease at 50 uM by fluorescence plate reader analysis; conditions: not given
Outline: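 Stored recombinant SARS-CoV 3CLpro at –70 °C in Tris/NaCl/EDTA/β-ME/DTT buffer. Screened compounds at 50 μM; those inhibiting >50% went on to the follow-up run.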

Row | SMILES | inhibition
10 | O=C1/C(=C\c2ccccc2)C(c2ccccc2)=NN1c1ccccc1 | inactive
11 | O=C1/C(=C\c2cccc([N+](=O)[O-])c2)C(c2ccccc2)=NN1c1ccccc1 | inactive
12 | O=C1/C(=C\c2ccc(O)cc2)C(c2ccccc2)=NN1c1ccc(Cl)cc1 | inactive
13 | COc1ccc(/C=C2\C(=O)N(c3ccc(Cl)cc3)N=C2c2ccccc2)cc1 | inactive
14 | CC(=O)Nc1ccc(/C=C2\C(=O)N(c3ccc(Cl)cc3)N=C2c2ccccc2)cc1 | inactive
15 | O=C1/C(=C\c2ccccc2)C(c2ccccc2)=NN1c1ccc(Cl)cc1 | inactive
16 | O=C1/C(=C\c2ccc(Cl)cc2)C(c2ccccc2)=NN1c1ccc(Cl)cc1 | inactive
17 | CC(C)(C)c1ccc(N2N=C(c3ccccc3)/C(=C/c3ccc(C(=O)O)cc3)C2=O)cc1 | inactive
18 | CN(C)c1ccc(/C=C2\C(=O)N(c3ccccc3)N=C2c2ccccc2)cc1 | inactive
19 | CC(=O)Nc1ccc(/C=C2\C(=O)N(c3ccccc3)N=C2c2ccccc2)cc1 | inactive
20 | CC(C)c1ccc(N2N=C(c3ccccc3)/C(=C/c3ccc(C(=O)O)cc3)C2=O)cc1 | inactive
21 | COc1cccc(/C=C2\C(=O)N(c3ccccc3)N=C2c2ccccc2)c1 | inactive

target: Genome polyprotein (Coxsackievirus B3 (strain Nancy), UniProt P03313); assay: Inhibition of coxsackievirus B3 3C protease by fluorescence plate reader analysis; conditions: not given
Sequence (P03313 1541-1723 limits assumed): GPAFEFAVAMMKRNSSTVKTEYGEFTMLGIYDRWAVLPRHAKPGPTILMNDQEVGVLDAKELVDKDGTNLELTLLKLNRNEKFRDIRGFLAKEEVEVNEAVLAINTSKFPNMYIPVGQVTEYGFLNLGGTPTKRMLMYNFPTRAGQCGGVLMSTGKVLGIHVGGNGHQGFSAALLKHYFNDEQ

Row | SMILES | IC50
22 | O=C(O)c1ccc(/C=C2\C(=O)N(c3ccc(Cl)c(Cl)c3)N=C2c2ccccc2)cc1 | 126 µM
23 | O=C(O)c1ccc(/C=C2\C(=O)N(c3ccc(Cl)cc3)N=C2c2ccccc2)cc1 | 25 µM
24 | O=C(O)c1ccc(/C=C2\C(=O)N(c3ccccc3)N=C2c2ccccc2)cc1 | 51.1 µM
25 | COc1ccc(N2N=C(c3ccccc3)/C(=C/c3ccc(C(=O)O)cc3)C2=O)cc1 | 16.6 µM
26 | O=C(O)c1ccc(/C=C2\C(=O)N(c3ccc(OC(F)(F)F)cc3)N=C2c2ccccc2)cc1 | 98.8 µM
27 | N#Cc1ccc(N2N=C(c3ccccc3)/C(=C/c3ccc(C(=O)O)cc3)C2=O)cc1 | 20.8 µM
28 | O=C(O)c1ccc(/C=C2\C(=O)N(c3cccc([N+](=O)[O-])c3)N=C2c2ccccc2)cc1 | 9.6 µM
29 | O=C(O)c1ccc(/C=C2\C(=O)N(c3cccc(Cl)c3)N=C2c2ccccc2)cc1 | 17.3 µM
30 | O=C(O)c1ccc(/C=C2\C(=O)N(c3ccc(F)cc3)N=C2c2ccccc2)cc1 | 22.4 µM

target: Genome polyprotein (Coxsackievirus B3 (strain Nancy)) (UniProt P03313); assay: Inhibition of coxsackievirus B3 3C protease at 50 uM by fluorescence plate reader analysis; conditions: not given
Sequence (P03313 whole entry): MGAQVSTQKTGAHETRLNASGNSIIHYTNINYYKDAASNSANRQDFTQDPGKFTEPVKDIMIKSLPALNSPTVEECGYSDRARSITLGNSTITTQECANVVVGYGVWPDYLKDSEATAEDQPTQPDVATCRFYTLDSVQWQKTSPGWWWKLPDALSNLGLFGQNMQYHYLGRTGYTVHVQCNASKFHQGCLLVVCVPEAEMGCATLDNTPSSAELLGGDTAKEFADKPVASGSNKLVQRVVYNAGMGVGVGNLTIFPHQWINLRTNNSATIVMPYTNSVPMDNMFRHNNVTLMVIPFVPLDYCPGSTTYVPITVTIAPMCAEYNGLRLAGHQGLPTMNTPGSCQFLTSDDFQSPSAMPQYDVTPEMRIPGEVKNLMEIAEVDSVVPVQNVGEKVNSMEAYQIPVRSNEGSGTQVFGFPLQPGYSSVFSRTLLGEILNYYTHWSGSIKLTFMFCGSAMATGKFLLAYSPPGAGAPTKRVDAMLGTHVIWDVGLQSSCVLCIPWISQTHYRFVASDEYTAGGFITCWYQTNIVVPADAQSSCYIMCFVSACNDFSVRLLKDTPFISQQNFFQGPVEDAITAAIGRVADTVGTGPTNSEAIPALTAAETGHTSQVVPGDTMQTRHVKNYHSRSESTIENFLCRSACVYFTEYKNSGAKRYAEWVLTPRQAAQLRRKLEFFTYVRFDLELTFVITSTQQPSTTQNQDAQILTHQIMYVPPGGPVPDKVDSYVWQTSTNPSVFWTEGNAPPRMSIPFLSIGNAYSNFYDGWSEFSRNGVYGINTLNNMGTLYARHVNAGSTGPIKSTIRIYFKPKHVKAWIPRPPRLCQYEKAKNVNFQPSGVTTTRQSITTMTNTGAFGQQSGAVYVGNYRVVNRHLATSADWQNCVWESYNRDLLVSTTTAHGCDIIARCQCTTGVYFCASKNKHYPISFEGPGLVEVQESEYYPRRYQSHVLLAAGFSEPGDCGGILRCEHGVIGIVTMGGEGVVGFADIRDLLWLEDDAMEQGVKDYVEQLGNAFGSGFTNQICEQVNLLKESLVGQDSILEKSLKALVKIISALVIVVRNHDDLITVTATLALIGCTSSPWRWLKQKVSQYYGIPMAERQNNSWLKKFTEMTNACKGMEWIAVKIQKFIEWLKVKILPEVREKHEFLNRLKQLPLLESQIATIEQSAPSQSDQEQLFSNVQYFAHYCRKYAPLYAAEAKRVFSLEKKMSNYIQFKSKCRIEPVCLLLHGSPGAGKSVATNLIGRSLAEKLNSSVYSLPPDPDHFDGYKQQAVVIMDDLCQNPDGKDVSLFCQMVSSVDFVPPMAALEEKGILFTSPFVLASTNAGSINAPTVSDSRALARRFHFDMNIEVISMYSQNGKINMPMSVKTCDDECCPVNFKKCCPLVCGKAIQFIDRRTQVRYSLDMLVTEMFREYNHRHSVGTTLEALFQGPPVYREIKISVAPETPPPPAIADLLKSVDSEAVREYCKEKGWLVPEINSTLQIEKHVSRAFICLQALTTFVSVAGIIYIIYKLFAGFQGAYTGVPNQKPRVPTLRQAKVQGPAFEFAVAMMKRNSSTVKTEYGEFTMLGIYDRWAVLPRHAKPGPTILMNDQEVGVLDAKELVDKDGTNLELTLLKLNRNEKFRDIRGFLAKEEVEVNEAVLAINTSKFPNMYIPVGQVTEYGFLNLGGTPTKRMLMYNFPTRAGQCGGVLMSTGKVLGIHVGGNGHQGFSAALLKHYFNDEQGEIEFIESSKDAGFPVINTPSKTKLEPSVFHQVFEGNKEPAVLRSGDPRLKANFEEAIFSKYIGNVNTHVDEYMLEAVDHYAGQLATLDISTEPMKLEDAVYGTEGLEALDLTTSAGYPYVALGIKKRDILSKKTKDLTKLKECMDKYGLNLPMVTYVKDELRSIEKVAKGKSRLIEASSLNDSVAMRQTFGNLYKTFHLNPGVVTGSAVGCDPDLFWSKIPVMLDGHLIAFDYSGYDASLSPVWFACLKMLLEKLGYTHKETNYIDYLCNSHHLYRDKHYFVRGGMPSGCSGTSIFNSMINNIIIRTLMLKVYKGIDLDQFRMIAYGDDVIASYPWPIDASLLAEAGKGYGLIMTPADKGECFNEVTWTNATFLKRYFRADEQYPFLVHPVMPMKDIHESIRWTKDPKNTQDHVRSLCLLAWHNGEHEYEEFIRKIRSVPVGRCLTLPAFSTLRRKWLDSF

Row | SMILES | inhibition
31 | O=C1/C(=C\c2ccccc2)C(c2ccccc2)=NN1c1ccccc1 | inactive
32 | O=C1/C(=C\c2cccc([N+](=O)[O-])c2)C(c2ccccc2)=NN1c1ccccc1 | inactive
33 | O=C1/C(=C\c2ccc(O)cc2)C(c2ccccc2)=NN1c1ccc(Cl)cc1 | inactive
34 | COc1ccc(/C=C2\C(=O)N(c3ccc(Cl)cc3)N=C2c2ccccc2)cc1 | inactive
35 | CC(=O)Nc1ccc(/C=C2\C(=O)N(c3ccc(Cl)cc3)N=C2c2ccccc2)cc1 | inactive
36 | O=C1/C(=C\c2ccccc2)C(c2ccccc2)=NN1c1ccc(Cl)cc1 | inactive
37 | O=C1/C(=C\c2ccc(Cl)cc2)C(c2ccccc2)=NN1c1ccc(Cl)cc1 | inactive
38 | CC(C)(C)c1ccc(N2N=C(c3ccccc3)/C(=C/c3ccc(C(=O)O)cc3)C2=O)cc1 | inactive
39 | CN(C)c1ccc(/C=C2\C(=O)N(c3ccccc3)N=C2c2ccccc2)cc1 | inactive
40 | CC(=O)Nc1ccc(/C=C2\C(=O)N(c3ccccc3)N=C2c2ccccc2)cc1 | inactive
41 | CC(C)c1ccc(N2N=C(c3ccccc3)/C(=C/c3ccc(C(=O)O)cc3)C2=O)cc1 | inactive
42 | COc1cccc(/C=C2\C(=O)N(c3ccccc3)N=C2c2ccccc2)c1 | inactive

system: HEK293; assay: Cytotoxicity against HEK293 cells at 200 uM after 24 hrs by MTT assay; type: cell-based; conditions: human, hek293, 24 h
Outline: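 HEK293 cells seeded at 2×10^5/ml in MEM with 10% FBS at 37 °C and 5% CO2. At 70% confluence, cells were exposed to compound for 24 h. MTT was then added for 4 h at 37 °C. Formazan was dissolved in DMSO after medium removal, and OD at 540 nm was read as cell viability.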

Row | SMILES | Activity
43 | O=C1/C(=C\c2ccccc2)C(c2ccccc2)=NN1c1ccccc1 | Non-toxic
44 | O=C(O)c1ccc(/C=C2\C(=O)N(c3ccc(Cl)c(Cl)c3)N=C2c2ccccc2)cc1 | Non-toxic
45 | O=C(O)c1ccc(/C=C2\C(=O)N(c3ccc(Cl)cc3)N=C2c2ccccc2)cc1 | Non-toxic
46 | O=C(O)c1ccc(/C=C2\C(=O)N(c3ccccc3)N=C2c2ccccc2)cc1 | Non-toxic
47 | O=C1/C(=C\c2cccc([N+](=O)[O-])c2)C(c2ccccc2)=NN1c1ccccc1 | Non-toxic
48 | COc1ccc(N2N=C(c3ccccc3)/C(=C/c3ccc(C(=O)O)cc3)C2=O)cc1 | Non-toxic
49 | O=C1/C(=C\c2ccc(O)cc2)C(c2ccccc2)=NN1c1ccc(Cl)cc1 | Non-toxic
50 | O=C(O)c1ccc(/C=C2\C(=O)N(c3ccc(OC(F)(F)F)cc3)N=C2c2ccccc2)cc1 | Non-toxic
51 | COc1ccc(/C=C2\C(=O)N(c3ccc(Cl)cc3)N=C2c2ccccc2)cc1 | Non-toxic
52 | CC(=O)Nc1ccc(/C=C2\C(=O)N(c3ccc(Cl)cc3)N=C2c2ccccc2)cc1 | Non-toxic
53 | N#Cc1ccc(N2N=C(c3ccccc3)/C(=C/c3ccc(C(=O)O)cc3)C2=O)cc1 | Non-toxic
54 | O=C(O)c1ccc(/C=C2\C(=O)N(c3cccc([N+](=O)[O-])c3)N=C2c2ccccc2)cc1 | Non-toxic
55 | O=C1/C(=C\c2ccccc2)C(c2ccccc2)=NN1c1ccc(Cl)cc1 | Non-toxic
56 | O=C(O)c1ccc(/C=C2\C(=O)N(c3cccc(Cl)c3)N=C2c2ccccc2)cc1 | Non-toxic
57 | O=C1/C(=C\c2ccc(Cl)cc2)C(c2ccccc2)=NN1c1ccc(Cl)cc1 | Non-toxic
58 | CC(C)(C)c1ccc(N2N=C(c3ccccc3)/C(=C/c3ccc(C(=O)O)cc3)C2=O)cc1 | Non-toxic
59 | CN(C)c1ccc(/C=C2\C(=O)N(c3ccccc3)N=C2c2ccccc2)cc1 | Non-toxic
60 | CC(=O)Nc1ccc(/C=C2\C(=O)N(c3ccccc3)N=C2c2ccccc2)cc1 | Non-toxic
61 | CC(C)c1ccc(N2N=C(c3ccccc3)/C(=C/c3ccc(C(=O)O)cc3)C2=O)cc1 | Non-toxic
62 | O=C(O)c1ccc(/C=C2\C(=O)N(c3ccc(F)cc3)N=C2c2ccccc2)cc1 | Non-toxic
63 | COc1cccc(/C=C2\C(=O)N(c3ccccc3)N=C2c2ccccc2)c1 | Non-toxic
